The record followed here is ChEMBL document CHEMBL4402603, “Structure-Activity Relationship of SPOP Inhibitors against Kidney Cancer” (J Med Chem, 2020).

Each structure is given as a SMILES string. Activity calls are given as the source filed them. No cut-off for these calls is given here.

The target of data set [1] is Speckle-type POZ protein (Homo sapiens) (UniProt O43791). As to the kind of experiment: Binding affinity to recombinant N-terminal GST/His-tagged MATH binding domain SPOP (unknown origin) expressed in Escherichia coli BL21 (DE3) assessed as change in melting temperature at 20 fold compound incubated for 15 mins by nano differential scanning fluorimetry (reference value: -3.8 degreeC).

The test system of data set [2] is OS-RC-2. As to the kind of experiment: Antiproliferative activity against human OS-RC2 cells assessed as reduction in cell viability at 30 uM incubated for 72 hrs by MTT assay relative to control. The class given is functional. The following applies: OS-RC-2, 72 h. The gist of the method: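 MTT read-out. Cells seeded at 1,000-2,200/well, grown 12 hr at 37 °C, then compound added for 72 hr. MTT for 4 hr, formazan dissolved in DMSO, absorbance at 490 nm. Untreated-cell OD taken as 100% proliferation; inhibition reported at 30 μM.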

Data set [3] has as its system OS-RC-2. Kind of data set: Antiproliferative activity against human OS-RC2 cells assessed as reduction in cell viability incubated for 72 hrs by MTT assay. The format is functional, cell-based. As to conditions: OS-RC-2, 72 h. The method in brief: (§1)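 MTT read-out. Cells seeded at 1,000-2,200/well, grown 12 hr at 37 °C before compound, then exposed 72 hr. MTT for 4 hr, formazan dissolved in DMSO, A490 read. Untreated cells = 100% proliferation. IC50 quantitated; mean ± SD, n = 3.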

The target in data set [4] is Speckle-type POZ protein (Homo sapiens) (UniProt O43791). As to the kind of experiment: Inhibition of SPOP signalling in human OS-RC2 cells assessed as accumulation of PTEN incubated for 12 hrs by Western blot analysis. The format is cell-based. The method in brief: (§2)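 Cells treated with SPOP inhibitor at different concentrations for 12 hr, lysed in RIPA, protein by BCA. Samples run on 12% SDS-PAGE, blotted to nitrocellulose, primary antibody overnight at 4 °C, HRP secondary, ECL detection. GAPDH loading control. Triplicate experiments.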

Data set [5] shares this target. Kind of data set: Binding affinity to recombinant N-terminal GST/His-tagged SPOP (unknown origin) MATH binding domain expressed in Escherichia coli BL21 (DE3) assessed as change in melting temperature at 10 fold compound by SYPRO Orange dye based differential scanning fluorimetry (reference value: -1.7 degreeC).
The subject of the next data set is A549. Kind of data set: Cytotoxicity against human A549 cells assessed as reduction in cell viability incubated for 72 hrs by MTT assay. The class given is cell-based. The following applies: A549, 72 h. The method in brief: (§3)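 Cells maintained in DMEM/10% FBS at 37 °C, 5% CO2. Cell proliferation quantified by MTT after 72 hr compound exposure, A490 read. Untreated cells = 100%. Mean ± SD, n = 3.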

Data set [6] concerns the target Speckle-type POZ protein (Homo sapiens) (UniProt O43791). As to the kind of experiment: Inhibition of SPOP signalling in human A498 cells assessed as reduction in AKT phosphorylation at 0.5 to 10 uM incubated for 12 hrs by Western blot analysis. The format is cell-based. The method in brief:
(§4)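 Cells exposed 12 hr to inhibitor at graded concentrations, RIPA lysates normalized by BCA. 12% SDS-PAGE, nitrocellulose transfer, milk block, primary antibody at 4 °C overnight, HRP secondary, ECL. GAPDH loading control.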

The target is the same in data set [7]. As to the kind of experiment: Binding affinity to recombinant N-terminal GST/His-tagged SPOP (unknown origin) (23 to 337 residues) expressed in Escherichia coli BL21 (DE3) assessed as change in melting temperature at 5 fold compound incubated for 15 mins by nano differential scanning fluorimetry (reference value: -1.9 degreeC).
Data set [8] in a line: Selectivity index, ratio of IC50 for human A549 to IC50 for human A498 cells.
Data set [9] addresses Speckle-type POZ protein (Homo sapiens) (UniProt O43791). As to the kind of experiment: Inhibition of SPOP in HEK293T cells assessed as reduction in cell viability incubated for 72 hrs by MTT assay. The class given is cell-based.
Data set [10] has the same target. As to the kind of experiment: Binding affinity to recombinant N-terminal GST/His-tagged SPOP (unknown origin) (23 to 337 residues) expressed in Escherichia coli BL21 (DE3) assessed as change in melting temperature at 1 fold compound incubated for 15 mins by nano differential scanning fluorimetry (reference value: -1.9 degreeC).
Data set [11] has the same target. Kind of data set: Inhibition of SPOP signalling in human A498 cells assessed as accumulation of PTEN incubated for 12 hrs by Western blot analysis. The class given is cell-based. The method in brief: as §2
Data set [12] relates to OS-RC-2. Kind of data set: Inhibition of colony formation in human OS-RC2 cells at 1 to 5 uM incubated for 12 days by crystal violet dye based assay. The class given is functional, cell-based. The method in brief:
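Cells seeded at 1,000/well, grown 12 days at 37 °C, 5% CO2, medium renewed every 3 days. Fixed with 10% acetic acid/10% methanol for 15 min, stained with 1% crystal violet for 10 min.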

In data set [13] the target is Speckle-type POZ protein (Homo sapiens) (UniProt O43791). Kind of data set: Inhibition of SPOP signalling in human OS-RC2 cells assessed as effect of PTEN mRNA expression at 1 to 10 uM incubated for 12 hrs by qRT-PCR analysis. The format is cell-based.
The nature of data set [14]: Solubility of compound in cell culture medium in presence of 0.2 % DMSO. The format is physicochemical. The method in brief:
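Solubility determined in cell culture medium containing 0.2% DMSO.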

Data set [15] addresses Speckle-type POZ protein (Homo sapiens) (UniProt O43791). Kind of data set: Binding affinity to recombinant N-terminal GST/His-tagged SPOP (unknown origin) MATH binding domain expressed in Escherichia coli BL21 (DE3) assessed as change in melting temperature at 1 fold compound by SYPRO Orange dye based differential scanning fluorimetry (reference value: -1.7 degreeC).
Data set [16] has as its target Speckle-type POZ protein/PTEN (Homo sapiens) (UniProt P60484+O43791). Kind of data set: Inhibition of SPOP/PTEN interaction in human OS-RC2 cells assessed as increase in SPOP level at 1 to 50 uM incubated for 20 mins by DARTS based Western blot analysis. The format is cell-based. The method in brief: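 DARTS. Lysates of 1×10⁶ cells in TNC buffer, 120 μg per tube, incubated with compound at 0, 1, 5, 10 or 50 μM for 20 min at rt. Pronase digestion 10 min at rt (1:1000 for A498, 1:2000 for OS-RC-2), stopped with protease inhibitors, then SPOP western blot. Triplicate experiments.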

Another data set deals with A498. As to the kind of experiment: Antiproliferative activity against human A498 cells assessed as reduction in cell viability incubated for 72 hrs by MTT assay. The class given is functional, cell-based. As to conditions: A498, 72 h. The method in brief: as §1
Data set [17] concerns the target Speckle-type POZ protein (Homo sapiens) (UniProt O43791). Kind of data set: Inhibition of SPOP signalling in human A498 cells assessed as effect on total ERK level at 0.5 to 10 uM incubated for 12 hrs by Western blot analysis. The class given is cell-based. The method in brief:
as §4

Data set [18] has the same target. Kind of data set: Inhibition of SPOP signalling in human A498 cells assessed as effect on total AKT level at 0.5 to 10 uM incubated for 12 hrs by Western blot analysis. The class given is cell-based. The method in brief:
as §4

Data set [19] shares this target. As to the kind of experiment: Inhibition of SPOP signalling in human OS-RC2 cells assessed as effect of DUSP7 mRNA expression at 1 to 10 uM incubated for 12 hrs by qRT-PCR analysis. The class given is cell-based.
Data set [20] shares this target. As to the kind of experiment: Inhibition of SPOP signalling in human OS-RC2 cells assessed as accumulation of DUSP7 incubated for 12 hrs by Western blot analysis. The format is cell-based. The method in brief:
as §4

Data set [21] has the same target. As to the kind of experiment: Inhibition of SPOP signalling in human OS-RC2 cells assessed as reduction in AKT phosphorylation at 0.5 to 15 uM incubated for 12 hrs by Western blot analysis. The class given is cell-based. The method in brief: as §4
For the next data set, the system named is Hs 766. Kind of data set: Cytotoxicity against human Hs766T cells assessed as reduction in cell viability incubated for 72 hrs by MTT assay. The format is cell-based. As to conditions: Hs 766, 72 h. The gist of the method:
as §3

Chain of Speckle-type POZ protein (Homo sapiens) (O43791 whole entry, the tested form may be a part): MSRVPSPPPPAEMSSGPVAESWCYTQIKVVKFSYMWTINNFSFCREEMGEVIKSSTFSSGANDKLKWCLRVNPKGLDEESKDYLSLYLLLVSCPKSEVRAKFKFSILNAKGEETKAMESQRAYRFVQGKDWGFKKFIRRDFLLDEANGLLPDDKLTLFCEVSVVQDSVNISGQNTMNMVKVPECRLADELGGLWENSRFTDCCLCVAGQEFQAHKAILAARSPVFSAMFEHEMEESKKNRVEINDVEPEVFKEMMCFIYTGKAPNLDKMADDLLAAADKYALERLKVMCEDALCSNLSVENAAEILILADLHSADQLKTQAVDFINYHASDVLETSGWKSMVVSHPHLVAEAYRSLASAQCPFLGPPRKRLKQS
Chain of Speckle-type POZ protein/PTEN (Homo sapiens) (O43791 whole entry, looked up): as the sequence (O43791 whole entry, the tested form may be a part) above
Chain of Speckle-type POZ protein/PTEN (Homo sapiens) (P60484 whole entry, looked up): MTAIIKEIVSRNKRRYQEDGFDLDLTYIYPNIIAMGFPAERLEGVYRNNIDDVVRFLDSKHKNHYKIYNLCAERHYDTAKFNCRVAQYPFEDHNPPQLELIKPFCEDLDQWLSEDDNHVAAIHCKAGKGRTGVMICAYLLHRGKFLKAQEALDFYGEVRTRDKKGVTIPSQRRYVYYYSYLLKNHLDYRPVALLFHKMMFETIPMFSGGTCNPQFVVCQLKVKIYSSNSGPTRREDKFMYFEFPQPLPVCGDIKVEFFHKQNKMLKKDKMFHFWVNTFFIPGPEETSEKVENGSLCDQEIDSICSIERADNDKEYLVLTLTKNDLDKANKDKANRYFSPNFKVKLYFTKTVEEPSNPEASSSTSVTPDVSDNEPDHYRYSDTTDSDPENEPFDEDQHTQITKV

Consider `Cc1cccn2c(=O)c3cc(C(=O)NCCN4CCN(C)CC4)c(=N)n(CCc4cccs4)c3nc12`, for which the ΔTm in data set [1] amounted to 3.5 °C; in [5], 4 °C; in data set [7], 2.1 °C; in data set [10] it was 2.1 °C; in data set [15] it was 2.7 °C. For the same compound, the inhibition at 30 µM in the data set on OS-RC-2 [2] was 90%. The IC50 with OS-RC-2 [3] was found to be 3.5 µM; in the data set with A549, 16.2 µM; in the data set with A498, 2.1 µM; with Hs 766, 14.5 µM. Moreover, the inhibition entry in [4], in [11] and in [20] was “Dose-dependent effect” each time. Besides, the inhibition result (in data set [6]; in data set [9]; in the data set with OS-RC-2 [12]; in [16]; in data set [21]) was “Active” throughout. The “Ratio IC50” value in data set [8] was more than 5. The inhibition entry in [13], in [17], in data set [18] and in data set [19] was “inactive” each time. Moreover, the solubility in data set [14] was more than 90 µM.
